Measured values: ChEMBL document CHEMBL1649148, “Steady-state pharmacokinetics of abacavir in plasma and intracellular carbovir triphosphate following administration of abacavir at 600 milligrams once daily and 300 milligrams twice daily in human immunodeficiency virus-infected subjects” (Antimicrob Agents Chemother, 2009)

How the values were obtained:
Type in all cases: ADME, organism-based
Homo sapiens [1] = test: (§1) Drug level at the end of dosing interval in HIV infected patient at 600 mg QD by HPLC/MS/MS analysis; settings: in vivo
Summary of the method: (§2)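 Plasma abacavir at steady state in HIV-1-infected adults dosed orally 600 mg QD or 300 mg BID under fasting, serial samples predose to 24 h (plus 1 h) on days 1 and 11; validated HPLC-MS/MS, calibration 2.5–2,500 ng/ml; noncompartmental parameters from actual times, BID AUC0-24 taken as 2 × AUC0-τ.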

[2] = (§3) AUC (0 to 24 hrs) in HIV infected patient at 600 mg QD by HPLC/MS/MS analysis; design: dose 600 mg, time < 24 hr; settings: human, plasma; summary of the method: as §2
Homo sapiens [3] = test: (§4) Drug level at the end of dosing interval in HIV infected patient at 300 mg BID by HPLC/MS/MS analysis; settings: in vivo; summary of the method: as §2
Homo sapiens [4] = species: Homo sapiens; test: Ratio of AUC in HIV infected patient assessed as carbovir-triphosphate level per million cells to AUC in HIV infected patient at 600 mg QD by HPLC/MS/MS analysis; settings: in vivo
Summary of the method: (§5)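 Per-subject ratio of intracellular CBV-TP AUC0-24 (PBMC, fmol/million cells, LC-MS/MS) to plasma abacavir AUC0-24 (HPLC-MS/MS), both by noncompartmental analysis from serial samples over 24 h on days 1 and 11 of oral 600 mg QD or 300 mg BID dosing in fasted HIV-1-infected adults.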

Homo sapiens [5] = species: Homo sapiens; test: Ratio of AUC in HIV infected patient assessed as assessed as carbovir-triphosphate level per million cells to AUC in HIV infected patient at 300 mg BID by HPLC/MS/MS analysis; settings: in vivo; summary of the method: as §5
[6] = Cmax in HIV infected patient at 300 mg BID by HPLC/MS/MS analysis; design: dose 300 mg; settings: human, in vivo; summary of the method: as §2
Homo sapiens [7] = test: as §4; settings: in vivo; summary of the method: as §2; remark: listed apart in the source
[8] = as §3; design: time < 24 hr, dose 600 mg; settings: male, human, plasma; summary of the method: as §2
[9] = Cmax in HIV infected patient at 600 mg QD by HPLC/MS/MS analysis; design: dose 600 mg; settings: human, in vivo; summary of the method: as §2
Homo sapiens [10] = test: as §1; settings: in vivo; summary of the method: as §2; remark: listed apart in the source
[11] = AUC (0 to 24 hrs) in HIV infected patient at 300 mg BID by HPLC/MS/MS analysis; design: time < 24 hr, dose 300 mg; settings: human, plasma; summary of the method: as §2
Homo sapiens [12] = test: as §4; settings: in vivo; summary of the method: as §2; remark: listed apart in the source
Homo sapiens [13] = test: as §1; settings: in vivo; summary of the method: as §2; remark: listed apart in the source
Homo sapiens [14] = species: Homo sapiens; test: Ratio of AUC in HIV infected male patient assessed as assessed as carbovir-triphosphate level per million cells to AUC in HIV infected male patient at 300 mg BID by HPLC/MS/MS analysis; settings: in vivo; summary of the method: as §5
Homo sapiens [15] = species: Homo sapiens; test: Ratio of AUC in HIV infected female patient assessed as assessed as carbovir-triphosphate level per million cells to AUC in HIV infected female patient at 300 mg BID by HPLC/MS/MS analysis; settings: in vivo; summary of the method: as §5
Homo sapiens [16] = species: Homo sapiens; test: Ratio of AUC in HIV infected female patient assessed as carbovir-triphosphate level per million cells to AUC in HIV infected female patient at 600 mg QD by HPLC/MS/MS analysis; settings: in vivo; summary of the method: as §5
Homo sapiens [17] = species: Homo sapiens; test: Ratio of AUC in HIV infected male patient assessed as carbovir-triphosphate level per million cells to AUC in HIV infected male patient at 600 mg QD by HPLC/MS/MS analysis; settings: in vivo; summary of the method: as §5
Homo sapiens [18] = species: Homo sapiens; test: (§6) Cmax in HIV infected patient assessed as carbovir-triphosphate level per million cells at 600 mg QD by HPLC/MS/MS analysis; design: dose 600 mg; settings: in vivo
Summary of the method: (§7)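 Steady-state crossover in HIV-1-infected adults, oral abacavir 600 mg QD or 300 mg BID, fasted ≥10 h before and 2 h after dosing; blood drawn predose and 2–24 h postdose on days 1 and 11. PBMC isolated, counted in duplicate, lysed in ice-cold 70% methanol; CBV-TP measured by LC-MS/MS after anion exchange and alkaline phosphatase hydrolysis, converted to fmol/million cells; noncompartmental analysis.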

Homo sapiens [19] = species: Homo sapiens; test: (§8) AUC (0 to 24 hrs) in HIV infected patient assessed as carbovir-triphosphate level per million cells at 600 mg QD by HPLC/MS/MS analysis; design: dose 600 mg, time < 24 hr; settings: in vivo; summary of the method: as §7
Homo sapiens [20] = species: Homo sapiens; test: (§9) AUC (0 to 24 hrs) in HIV infected patient assessed as carbovir-triphosphate level per million cells at 300 mg BID by HPLC/MS/MS analysis; design: time < 24 hr, dose 300 mg; settings: in vivo; summary of the method: as §7
Homo sapiens [21] = species: Homo sapiens; test: (§10) Cmax in HIV infected patient assessed as carbovir-triphosphate level per million cells at 300 mg BID by HPLC/MS/MS analysis; design: dose 300 mg; settings: in vivo; summary of the method: as §7
Homo sapiens [22] = species: Homo sapiens; test: as §9; design: dose 300 mg, time < 24 hr; settings: in vivo; summary of the method: as §7
Homo sapiens [23] = species: Homo sapiens; test: as §10; design: dose 300 mg; settings: in vivo; summary of the method: as §7; remark: listed apart in the source
Homo sapiens [24] = test: (§11) Drug level at end of dosing interval in HIV infected patient assessed as carbovir-triphosphate level per million cells at 300 mg BID by HPLC/MS/MS analysis; settings: in vivo; summary of the method: as §7
Homo sapiens [25] = species: Homo sapiens; test: AUC (0 to 24 hrs) in HIV infected male patient assessed as carbovir-triphosphate level per million cells at 600 mg QD by HPLC/MS/MS analysis; design: dose 600 mg, time < 24 hr; settings: in vivo; summary of the method: as §7
Homo sapiens [26] = species: Homo sapiens; test: as §6; design: dose 600 mg; settings: in vivo; summary of the method: as §7; remark: listed apart in the source
Homo sapiens [27] = species: Homo sapiens; test: AUC (0 to 24 hrs) in HIV infected female patient assessed as carbovir-triphosphate level per million cells at 300 mg BID by HPLC/MS/MS analysis; design: dose 300 mg, time < 24 hr; settings: in vivo
Homo sapiens [28] = species: Homo sapiens; test: as §10; design: dose 300 mg; settings: in vivo; summary of the method: as §7; remark: listed apart in the source
Homo sapiens [29] = test: as §11; settings: in vivo; summary of the method: as §7; remark: listed apart in the source
Homo sapiens [30] = species: Homo sapiens; test: as §8; design: dose 600 mg, time < 24 hr; settings: in vivo; summary of the method: as §7; remark: listed apart in the source
Homo sapiens [31] = species: Homo sapiens; test: as §6; design: dose 600 mg; settings: in vivo; summary of the method: as §7; remark: listed apart in the source

## Nc1nc(NC2CC2)c2ncn([C@H]3C=C[C@@H](CO)C3)c2n1 [ABACAVIR]
Homo sapiens [1]
  Ct: 0.009 µg/mL
[2]; female
  AUC at 24 h: 11700 ng·h/mL
[2]
  AUC at 24 h: 8520 ng·h/mL
Homo sapiens [3]
  Ct: 0.018 µg/mL
Homo sapiens [4]
  Ratio AUC: 123
Homo sapiens [5]
  Ratio AUC: 103
[6]
  Cmax: 1840 ng/mL
[6]; male
  Cmax: 1590 ng/mL
Homo sapiens [7]
  Ct: 0.015 µg/mL
[8]
  AUC at 24 h: 7260 ng·h/mL
[9]; female
  Cmax: 4830 ng/mL
[9]
  Cmax: 3850 ng/mL
[9]; male
  Cmax: 3430 ng/mL
Homo sapiens [10]
  Ct: 0.008 µg/mL
[11]; female
  AUC at 24 h: 10900 ng·h/mL
[11]
  AUC at 24 h: 7900 ng·h/mL
[11]; male
  AUC at 24 h: 6740 ng·h/mL
Homo sapiens [12]
  Ct: 0.026 µg/mL
Homo sapiens [13]
  Ct: 0.009 µg/mL
Homo sapiens [14]
  Ratio AUC: 102
Homo sapiens [15]
  Ratio AUC: 105
Homo sapiens [16]
  Ratio AUC: 158
Homo sapiens [17]
  Ratio AUC: 109

## Nc1nc(=O)c2ncn([C@H]3C=C[C@@H](COP(=O)(O)OP(=O)(O)OP(=O)(O)O)C3)c2[nH]1 [CARBOVIR 5'-TRIPHOSPHATE, (-)-]
Homo sapiens [18]
  Cmax: 114 fmol/10^6 cells
Homo sapiens [19]
  AUC: 1051 h·fmol/million cells
Homo sapiens [20]
  AUC: 814 h·fmol/million cells
Homo sapiens [21]
  Cmax: 58.5 fmol/10^6 cells
Homo sapiens [22]
  AUC: 688 h·fmol/million cells
Homo sapiens [23]
  Cmax: 49.3 fmol/10^6 cells
Homo sapiens [24]
  Ct: 18.7 fmol/10^6 cells
Homo sapiens [25]
  AUC: 792 h·fmol/million cells
Homo sapiens [26]
  Cmax: 86.5 fmol/10^6 cells
Homo sapiens [27]
  AUC: 1138 h·fmol/million cells
Homo sapiens [28]
  Cmax: 82.5 fmol/10^6 cells
Homo sapiens [29]
  Ct: 37.2 fmol/10^6 cells
Homo sapiens [30]
  AUC: 1851 h·fmol/million cells
Homo sapiens [31]
  Cmax: 198 fmol/10^6 cells
Homo sapiens [17]
  AUC: 1051 fmol·h
